Experimental data reported in ChEMBL document CHEMBL1154599 (J Med Chem, 2009).

Key:
[1] = target: T1, Amine oxidase [flavin-containing] B (Rattus norvegicus, UniProt P19643); test: Inhibition of MAO-B from Wistar rat brain by radioenzymatic assay
T1 sequence (P19643 whole entry): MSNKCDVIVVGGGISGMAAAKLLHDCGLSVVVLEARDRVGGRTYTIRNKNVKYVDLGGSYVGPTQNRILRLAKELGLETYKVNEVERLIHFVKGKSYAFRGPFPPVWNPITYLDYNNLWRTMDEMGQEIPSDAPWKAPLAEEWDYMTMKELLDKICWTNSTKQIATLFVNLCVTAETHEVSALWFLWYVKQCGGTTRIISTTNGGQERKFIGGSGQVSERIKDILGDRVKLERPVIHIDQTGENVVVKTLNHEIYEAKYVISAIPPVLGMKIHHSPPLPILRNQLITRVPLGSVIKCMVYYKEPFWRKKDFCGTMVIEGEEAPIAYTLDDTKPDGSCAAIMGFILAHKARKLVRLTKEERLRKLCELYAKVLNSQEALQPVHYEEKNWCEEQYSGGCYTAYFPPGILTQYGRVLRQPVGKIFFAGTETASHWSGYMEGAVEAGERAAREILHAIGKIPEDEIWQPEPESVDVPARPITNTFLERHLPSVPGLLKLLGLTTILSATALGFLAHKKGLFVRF
Outline: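 Crude mitochondrial fraction from male Wistar rat brain (150-175 g), 500 μg protein in 0.1 M phosphate pH 7.40. Preincubated 30 min at 37 °C with compound. Substrate then added: [14C]5-HT 5 μM for 30 min (MAO-A) or [14C]PEA 0.5 μM for 10 min (MAO-B), 37 °C. Stopped with acid, deaminated metabolites extracted into ether or toluene, counted by scintillation.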

[2] = Permeability across PAMPA membrane assessed as permeability coefficient at 2.5 mM by HDM-PAMPA assay; type: ADME; conditions: 2500 µM
Outline: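 Hexadecane artificial membrane (0.75 μL per well, applied as 5% v/v in hexane, hexane evaporated) on polycarbonate filters; donor and acceptor in 0.1 M phosphate buffer pH 6.8 with 5% DMSO (iso-pH); 5 h at room temperature, shaking at 75 rpm; quadruplicate. Donor and acceptor concentrations read by UV at λmax. Retention, CA(t)/CD(0) and Pe calculated by the stated equations, τLAG neglected; membrane integrity checked by electrical resistance.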

[3] = target: T2, Cytochrome P450 1A2 (Homo sapiens, UniProt P05177); test: Inhibition of human recombinant CYP1A2; type: ADME
T2 sequence (P05177 whole entry): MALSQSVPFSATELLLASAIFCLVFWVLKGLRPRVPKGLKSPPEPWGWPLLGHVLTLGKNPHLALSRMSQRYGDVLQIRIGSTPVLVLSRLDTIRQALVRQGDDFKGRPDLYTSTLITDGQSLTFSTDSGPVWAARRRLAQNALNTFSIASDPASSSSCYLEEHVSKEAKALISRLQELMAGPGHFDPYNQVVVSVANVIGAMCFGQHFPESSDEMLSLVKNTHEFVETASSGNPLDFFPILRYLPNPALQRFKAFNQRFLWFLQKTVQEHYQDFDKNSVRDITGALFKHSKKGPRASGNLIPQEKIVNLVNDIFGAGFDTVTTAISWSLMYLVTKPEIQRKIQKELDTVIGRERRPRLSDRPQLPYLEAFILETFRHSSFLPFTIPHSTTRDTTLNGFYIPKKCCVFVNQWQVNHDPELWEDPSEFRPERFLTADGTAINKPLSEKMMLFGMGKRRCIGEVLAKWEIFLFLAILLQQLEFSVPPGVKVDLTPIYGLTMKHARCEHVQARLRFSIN
Outline: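 Recombinant human CYP supersomes were incubated at 37 C in incubation/NADPH regenerating buffer with isoform-specific substrates that turn fluorescent on metabolism. The substrate was 3-cyano-7-ethoxycoumarin for CYP1A2 and 7-methoxy-4-trifluoromethylcoumarin for CYP2C9. Fluorescence was read at the appropriate excitation/emission wavelengths, with a literature inhibitor as positive control in each assay.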

[4] = target: Cytochrome P450 2E1 (Homo sapiens, UniProt P05181); test: Inhibition of human recombinant CYP2E1; type: ADME
Chain of Cytochrome P450 2E1 (P05181 whole entry, canonical isoform): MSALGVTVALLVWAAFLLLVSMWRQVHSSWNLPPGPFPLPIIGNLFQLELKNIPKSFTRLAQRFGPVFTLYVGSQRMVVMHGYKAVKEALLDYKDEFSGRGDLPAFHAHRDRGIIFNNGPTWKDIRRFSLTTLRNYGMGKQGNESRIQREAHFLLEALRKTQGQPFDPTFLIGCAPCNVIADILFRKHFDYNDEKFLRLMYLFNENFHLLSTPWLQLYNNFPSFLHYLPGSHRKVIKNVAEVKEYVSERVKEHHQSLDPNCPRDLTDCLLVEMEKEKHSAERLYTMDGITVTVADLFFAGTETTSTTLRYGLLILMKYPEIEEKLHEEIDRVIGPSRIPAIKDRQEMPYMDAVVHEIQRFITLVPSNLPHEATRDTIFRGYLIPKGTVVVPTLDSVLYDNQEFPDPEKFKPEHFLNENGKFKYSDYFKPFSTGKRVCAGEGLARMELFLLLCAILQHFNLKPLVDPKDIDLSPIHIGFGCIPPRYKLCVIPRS
Outline: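 Human recombinant CYP isoenzymes (supersomes) were incubated at 37 C with the test compound in incubation/NADPH-regenerating buffer plus a fluorogenic substrate. The substrate was 3-[2-(N,N-diethyl-N-methylammonium)ethyl]-7-methoxy-4-methylcoumarin for CYP2D6 and 7-methoxy-4-phenylcoumarin for CYP2E1. Fluorescent product was read at isoform-appropriate wavelengths, with a literature inhibitor as positive control. IC50 came from nonlinear regression of at least seven concentrations, each in duplicate.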

CNCc1cc(=O)oc2cc(OCc3cccc(Cl)c3)ccc12.CS(=O)(=O)O
IC50 [1]: 13 nM | log Pe [2]: -3.48 cm/s | IC50 [3]: > 5000 nM | IC50 [4]: > 5000 nM
